From ChEMBL document CHEMBL3352437, “Novel 3,5-bis(arylidene)-4-oxo-1-piperidinyl dimers: structure-activity relationships and potent antileukemic and antilymphoma cytotoxicity” (Eur J Med Chem, 2014)

Experiments:
[1] = Cytotoxicity against human NCI60 cells assessed as inhibition of tumor growth after 24 hrs; type: functional, cell-based; details: NCI60, 24 h
K562 = experiment: Antileukemic activity against human K562 cells assessed as inhibition of tumor growth after 24 hrs; type: functional, cell-based; details: K562, 24 h
KM12 = experiment: Cytotoxicity against human KM12 cells assessed as inhibition of tumor growth after 24 hrs; type: functional, cell-based; details: KM12, 24 h
SW-620 = experiment: Cytotoxicity against human SW620 cells assessed as inhibition of tumor growth after 24 hrs; type: functional, cell-based; details: SW-620, 24 h
SR = experiment: Antileukemic activity against human SR cells assessed as inhibition of tumor growth after 24 hrs; type: functional, cell-based
[2] = Cytotoxicity against human HCT15 cells assessed as inhibition of tumor growth after 24 hrs; type: functional, cell-based; details: HCT-15, 24 h
HL-60(TB) = experiment: Antileukemic activity against human HL-60(TB) cells assessed as inhibition of tumor growth after 24 hrs; type: functional, cell-based; details: HL-60, 24 h
HCC 2998 = experiment: Cytotoxicity against human HCC2998 cells assessed as inhibition of tumor growth after 24 hrs; type: functional, cell-based; details: HCC 2998, 24 h
COLO 205 = experiment: Cytotoxicity against human COLO205 cells assessed as inhibition of tumor growth after 24 hrs; type: functional, cell-based; details: COLO 205, 24 h
[3] = Antileukemic activity against human RPMI8226 cells assessed as inhibition of tumor growth after 24 hrs; type: functional, cell-based; details: rpmi-8226
[4] = Cytotoxicity against human NALM6 cells assessed as dead cells at 1 uM after 24 hrs; type: functional, NALM-6
In short: (§1)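 Dienones added as DMSO solutions to cells in RPMI medium and incubated 24 h at 37°C. Cytotoxicity was scored as cell-membrane disruption by propidium iodide staining and expressed as percentage of dead cells, averaged over three independent experiments.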

[5] = Cytotoxicity against human MOLT3 cells assessed as dead cells at 1 uM after 24 hrs; type: functional, MOLT-3; in short: as §1
Ramos = experiment: Cytotoxicity against human Ramos cells assessed as dead cells at 1 uM after 24 hrs; type: functional; in short: as §1
Raji = experiment: Cytotoxicity against human Raji cells assessed as dead cells at 1 uM after 24 hrs; type: functional; in short: as §1
HeLa = experiment: Antiproliferative activity against human HeLa cells after 72 hrs by coulter counting analysis; type: functional, cell-based
In short: (§2)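 Cells exposed to a range of concentrations in RPMI 1640 at 37°C for 72 h. Surviving cells counted by Coulter counter. IC50 taken from concentration-response curves, mean ± SD of at least three independent experiments.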

[6] = Cytotoxicity against human MDA231 cells assessed as dead cells at 1 uM after 24 hrs; type: functional, MDA-MB-231; in short: as §1
HCC70 = experiment: Cytotoxicity against human HCC70 cells assessed as dead cells at 1 uM after 24 hrs; type: functional; in short: as §1
Jurkat = experiment: Cytotoxicity against human Jurkat cells assessed as dead cells at 1 uM after 24 hrs; type: functional; in short: as §1
LAPC4 = experiment: Cytotoxicity against human LAPC4 cells assessed as dead cells at 1 uM after 24 hrs; type: functional; in short: as §1
[7] = Cytotoxicity against human SupT1 cells assessed as dead cells at 1 uM after 24 hrs; type: functional, SUP-T1; in short: as §1
CCRF-CEM [8] = experiment: Antiproliferative activity against human CEM cells after 72 hrs by coulter counting analysis; type: functional, cell-based; in short: as §2
HS27 = experiment: Cytotoxicity against human HS27 cells assessed as dead cells at 1 uM after 24 hrs; type: cell-based; details: hs27, 24 h
In short: (§3)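 Compounds added from DMSO solutions to cells in medium (RPMI; DMEM for Hs-27 fibroblasts) and incubated 24 h at 37°C. Membrane disruption scored by propidium iodide uptake. Result is percentage of dead cells, average of three independent experiments.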

[9] = Cytotoxicity against human 22Rvl cells assessed as dead cells at 1 uM after 24 hrs; type: functional; in short: as §1
L1210 = experiment: Antiproliferative activity against mouse L1210 cells after 72 hrs by coulter counting analysis; type: functional, cell-based; details: L1210, 72 h
BJAB = experiment: Cytotoxicity against human BJAB cells assessed as dead cells at 1 uM after 24 hrs; type: functional; in short: as §1
MCF7 = experiment: Cytotoxicity against human MCF7 cells assessed as dead cells at 1 uM after 24 hrs; type: functional; in short: as §1
[10] = Cytotoxicity against human MCF10A cells assessed as dead cells at 1 uM after 24 hrs; type: cell-based; details: mcf-10a; in short: as §3
CCRF-CEM [11] = experiment: Cytotoxicity against human CEM cells assessed as dead cells at 1 uM after 24 hrs; type: functional; in short: as §1
[12] = Antiproliferative activity against human Molt4/C8 cells after 72 hrs by coulter counting analysis; type: functional, cell-based; details: MOLT-4, 72 h; in short: as §2
EL4 = experiment: Cytotoxicity against mouse EL4 cells assessed as dead cells at 1 uM after 24 hrs; type: functional; in short: as §1
[13] = Cytotoxicity against human HuT-102 cells assessed as dead cells at 1 uM after 24 hrs; type: functional; in short: as §1
YT = experiment: Cytotoxicity against human YT cells assessed as dead cells at 1 uM after 24 hrs; type: functional; in short: as §1
DU-145 = experiment: Cytotoxicity against human DU145 cells assessed as dead cells at 1 uM after 24 hrs; type: functional; in short: as §1

| SMILES | IC50 [1] [µM] | IC50 (K562) [µM] | IC50 (KM12) [µM] | IC50 (SW-620) [µM] | IC50 (SR) [µM] | IC50 [2] [µM] | IC50 (HL-60(TB)) [µM] | IC50 (HCC 2998) [µM] | IC50 (COLO 205) [µM] | IC50 [3] [µM] | IC50 (HeLa) [µM] | IC50 (CCRF-CEM [8]) [µM] | IC50 (L1210) [µM] | IC50 [12] [µM] | further results |
| --- | --- | --- | --- | --- | --- | --- | --- | --- | --- | --- | --- | --- | --- | --- | --- |
| O=C1/C(=C\c2ccc(O)cc2)CN(C(=O)CC(=O)N2C/C(=C\c3ccc(O)cc3)C(=O)/C(=C/c3ccc(O)cc3)C2)C/C1=C\c1ccc(O)cc1 | 1.66 | 0.53 | 0.69 | 0.76 | 0.46 | 1.17 | 1.74 | 1.74 | 1.66 | 0.35 | – | – | – | – | – |
| O=C1/C(=C\c2ccccc2)CN(CCCN2C/C(=C\c3ccccc3)C(=O)/C(=C/c3ccccc3)C2)C/C1=C\c1ccccc1 | 0.19 | 0.04 | 0.16 | 0.06 | 0.04 | 0.2 | 0.25 | 0.18 | 0.19 | 0.04 | 5.54 | 2.52 | 2.98 | 1.45 | Activity [4]: 49.2%; Activity [5]: 27.4%; Activity (Ramos): 82.1%; Activity (Raji): 31.9%; Activity [6]: 20.1%; Activity (HCC70): 4.3%; Activity (Jurkat): 76.3%; Activity (LAPC4): 5.7%; Activity [7]: 21.2%; Activity (HS27): 2.9%; Activity [9]: 1.7%; Activity (BJAB): 39.4%; Activity (MCF7): 43.5%; Activity [10]: 19.4%; Activity (CCRF-CEM [11]): 64.5%; Activity (EL4): 65.3%; Activity [13]: 10%; Activity (YT): 6.6% |
| O=C1/C(=C\c2ccc(Cl)c(Cl)c2)CN(C(=O)CC(=O)N2C/C(=C\c3ccc(Cl)c(Cl)c3)C(=O)/C(=C/c3ccc(Cl)c(Cl)c3)C2)C/C1=C\c1ccc(Cl)c(Cl)c1 | – | – | – | – | – | – | – | – | – | – | 39.8 | 49.9 | 30.4 | 23.5 | – |
| O=C1/C(=C\c2ccc(F)cc2)CN(C(=O)CC(=O)N2C/C(=C\c3ccc(F)cc3)C(=O)/C(=C/c3ccc(F)cc3)C2)C/C1=C\c1ccc(F)cc1 | – | – | – | – | – | – | – | – | – | – | 5.61 | 2.75 | 11 | 1.58 | Activity [4]: 51.9%; Activity [5]: 2.6%; Activity (Ramos): 78.6%; Activity (Raji): 35.3%; Activity (DU-145): 38.4%; Activity [6]: 0.4%; Activity (HCC70): 3.1%; Activity (Jurkat): 87.1%; Activity (LAPC4): 11.1%; Activity [7]: 24.9%; Activity (HS27): 0.3%; Activity [9]: 18.8%; Activity (BJAB): 61.2%; Activity (MCF7): 0.2%; Activity [10]: 7%; Activity (CCRF-CEM [11]): 92.4%; Activity (EL4): 47.7%; Activity [13]: 58.5%; Activity (YT): 19.2% |
| COc1cc(/C=C/C(=O)CC(=O)/C=C/c2ccc(O)c(OC)c2)ccc1O [CURCUMIN] | – | – | – | – | – | – | – | – | – | – | 21.2 | 8.16 | 15.1 | 6.46 | – |
| N[C@@H](Cc1ccc(N(CCCl)CCCl)cc1)C(=O)O [MELPHALAN] | 19.1 | 195 | 57.5 | 26.9 | 3.24 | – | 0.38 | 52.5 | 32.4 | 28.2 | 1.7 | 1.44 | 4.85 | 2.81 | – |
| O=C1/C(=C\c2ccccc2)CN(C(=O)CC(=O)N2C/C(=C\c3ccccc3)C(=O)/C(=C/c3ccccc3)C2)C/C1=C\c1ccccc1 | 0.24 | 0.05 | 0.13 | 0.05 | 0.03 | 0.17 | 0.29 | 0.17 | 0.16 | 0.13 | 0.91 | 0.201 | 1.23 | 0.073 | – |
| O=c1[nH]cc(F)c(=O)[nH]1 [FLUOROURACIL] | 29.5 | – | – | – | – | – | – | – | – | 3.55 | – | – | – | – | – |
| CN(C)c1ccc(/C=C2\CN(C(=O)C(=O)N3C/C(=C\c4ccc(N(C)C)cc4)C(=O)/C(=C/c4ccc(N(C)C)cc4)C3)C/C(=C\c3ccc(N(C)C)cc3)C2=O)cc1 | – | – | – | – | – | – | – | – | – | – | > 500 | 276 | 297 | 437 | – |
| Cc1ccc(/C=C2\CN(C(=O)C(=O)N3C/C(=C\c4ccc(C)cc4)C(=O)/C(=C/c4ccc(C)cc4)C3)C/C(=C\c3ccc(C)cc3)C2=O)cc1 | – | – | – | – | – | – | – | – | – | – | 3.79 | 7.72 | 9.09 | 1.66 | Activity [4]: 59.5%; Activity [5]: 0.8%; Activity (Ramos): 84.4%; Activity (Raji): 41.5%; Activity (DU-145): 26%; Activity [6]: 9.3%; Activity (HCC70): 11.9%; Activity (Jurkat): 80.7%; Activity (LAPC4): 2.4%; Activity [7]: 18.8%; Activity (HS27): 12%; Activity [9]: 16.2%; Activity (BJAB): 41.5%; Activity (MCF7): 0%; Activity [10]: 9.3%; Activity (CCRF-CEM [11]): 68.4%; Activity (EL4): 43.5%; Activity [13]: 13.9%; Activity (YT): 20.1% |
| O=C1/C(=C/c2ccccc2)CN(C(=O)C(=O)N2C/C(=C\c3ccccc3)C(=O)/C(=C/c3ccccc3)C2)C/C1=C\c1ccccc1 | 0.31 | – | – | – | 0.02 | 0.3 | – | – | – | 0.03 | 1 | 0.75 | 4.46 | 0.462 | – |
| COc1ccc(/C=C2/CN(C(=O)CC(=O)N3C/C(=C\c4ccc(OC)cc4)C(=O)/C(=C/c4ccc(OC)cc4)C3)C/C(=C\c3ccc(OC)cc3)C2=O)cc1 | – | – | – | – | – | – | – | – | – | – | 219 | 369 | > 500 | 449 | – |
